In general, IC50 refers to the point on the concentration scale where inhibition reaches its midpoint. As a reminder, the EC50 is the concentration giving half of the maximal effect.

Calls of active or inactive are those of the source. The rule behind the calls is not given here.

From ChEMBL document CHEMBL1157820, “Vaccinia virus virulence factor N1L is a novel promising target for antiviral therapeutic intervention” (J Med Chem, 2010) come the findings set out here.

Data set [1] addresses T1, N1L (Vaccinia virus, UniProt Q49PX0).
T1 sequence (Q49PX0 whole entry): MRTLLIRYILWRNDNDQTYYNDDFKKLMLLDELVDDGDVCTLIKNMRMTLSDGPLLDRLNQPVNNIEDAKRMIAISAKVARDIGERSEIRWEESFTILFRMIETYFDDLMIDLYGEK
Description: Displacement of FITC-conjugated BH3-Bak peptide from 0.5 uM Vaccinia virus recombinant N1L expressed in Escherichia coli BL21 (DE3) by fluorescence polarization assay. On the set-up: species or system Orthopoxvirus vaccinia. The method in brief: (§1)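 Fluorescence polarization competition: N1L or Bcl-XL incubated with 10 nM BH3-Bak peptide and titrated ligand. Bcl-XL run on the same plate as N1L. N1L tested at several concentrations, none below 500 nM. Normalized polarization vs log ligand fit to a variable-slope dose-response curve for competitive IC50.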
For orientation: Fluorescence polarisation rises when a labelled molecule tumbles more slowly, as on binding a larger partner.

Data set [2] addresses T1, N1L. Nature of the data set: Displacement of FITC-conjugated BH3-Bak peptide from 1 uM Vaccinia virus recombinant N1L expressed in Escherichia coli BL21 (DE3) by fluorescence polarization assay. More on the design: species or system Orthopoxvirus vaccinia. Put shortly:
as §1

The target of data set [3] is N1L (Vaccinia virus) (UniProt Q49PX0). Nature of the data set: Binding affinity to Vaccinia virus recombinant N1L expressed in Escherichia coli BL21 (DE3) assessed as protein melting temperature at 214 uM by differential scanning calorimetry. Conditions: Orthopoxvirus vaccinia. The method in brief:
(§2)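 Differential scanning calorimetry of recombinant N1L at 1.0 mg/ml (71 μM) in PBS with 2 or 5% DMSO, plus 214 μM compound, against a DMSO-only reference. Scanned at 1 K/min under 3.0 atm. Melting temperature (Tm) is taken from the peak, and enthalpy of unfolding (ΔH) from the area under the DSC peak.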
Background: In DSC, transitions show as peaks or steps in heat flow.

Data set [4] shares this target. Description: Binding affinity to Vaccinia virus recombinant N1L expressed in Escherichia coli BL21 (DE3) assessed as effect on enthalpy of protein unfolding at 214 uM by differential scanning calorimetry. Conditions: Orthopoxvirus vaccinia. The method in brief:
as §2

Data set [5] concerns the target T1, N1L. Description: Displacement of FITC-conjugated BH3-Bak peptide from Vaccinia virus recombinant N1L expressed in Escherichia coli BL21 (DE3) by fluorescence polarization assay. More on the design: species or system Orthopoxvirus vaccinia. The method in brief:
as §1

In data set [6] the target is N1L (Vaccinia virus) (UniProt Q49PX0). Description: Destabilizing effect on Vaccinia virus recombinant N1L expressed in Escherichia coli BL21 (DE3) assessed as decrease in equilibrium constant of protein dimerization at 100 uM by analytical ultracentrifugation. Conditions: Orthopoxvirus vaccinia. Put shortly: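 Sedimentation equilibrium AUC of N1L in PBS at 0.45, 0.15 and 0.05 mg/ml, with 2% DMSO and compound at 50–100 μM. Spun at 20,000 rpm, 20 °C, 24 h. Data fit to a monomer–dimer or monomer–dimer–tetramer equilibrium model to obtain the dimerization KD.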

Data set [7] shares this target. Nature of the data set: Binding affinity to Vaccinia virus recombinant N1L expressed in Escherichia coli BL21 (DE3) assessed as effect on enthalpy of protein unfolding at 106 uM by differential scanning calorimetry. As to conditions: Orthopoxvirus vaccinia. Put shortly: (§3)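 DSC at 1 K/min scan rate under 3.0 atm. Samples in PBS with 1.0 mg/ml (71 μM) N1L, 2 or 5% DMSO, and compound at 71, 106 or 214 μM; DMSO-only reference. Melting temperature and enthalpy of unfolding (area under peak) taken from thermograms.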

Data set [8] can be described thus: Displacement of FITC-conjugated BH3-Bim peptide from Vaccinia virus N-terminal GST-fused F1L expressed in Escherichia coli BL21 (DE3) by fluorescence polarization assay. On the set-up: species or system Orthopoxvirus vaccinia. Put shortly: (§4)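 Fluorescence polarization competition with 10 nM BH3-Bim peptide against F1L or Bcl-2, run alongside N1L, with titrated ligand and a variable-slope dose-response fit for IC50. F1L construct: residues 35–190 from vaccinia WR as N-terminal GST fusion, expressed in E. coli BL21(DE3) (500 μM IPTG, 20 °C, 18 h), finished on Superdex 200 in 20 mM Tris pH 8.0, 100 mM NaCl.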

The target in data set [9] is N1L (Vaccinia virus) (UniProt Q49PX0). Description: Binding affinity to Vaccinia virus recombinant N1L expressed in Escherichia coli BL21 (DE3) assessed as protein melting temperature at 106 uM by differential scanning calorimetry. As to conditions: Orthopoxvirus vaccinia. Put shortly:
as §3

The target of data set [10] is Bcl-2-like protein 1 (Homo sapiens, UniProt Q07817). Description: Displacement of FITC-conjugated BH3-Bak peptide from human recombinant Bcl-XL expressed in Escherichia coli BL21 (DE3) by fluorescence polarization assay. The method in brief: as §1
Sequence of Bcl-2-like protein 1 (Q07817 whole entry): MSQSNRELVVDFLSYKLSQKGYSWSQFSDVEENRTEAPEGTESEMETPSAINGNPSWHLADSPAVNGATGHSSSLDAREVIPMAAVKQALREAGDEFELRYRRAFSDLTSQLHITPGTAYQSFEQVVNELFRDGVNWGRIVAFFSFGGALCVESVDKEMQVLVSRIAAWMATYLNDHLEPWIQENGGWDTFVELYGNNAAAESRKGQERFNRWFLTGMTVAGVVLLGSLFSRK
In data set [11] the target is Apoptosis regulator Bcl-2 (Homo sapiens, UniProt P10415). Description: Displacement of FITC-conjugated BH3-Bim peptide from human recombinant Bcl-2 expressed in Escherichia coli BL21 (DE3) by fluorescence polarization assay. The method in brief:
as §4

Data set [12] can be described thus: Therapeutic index, ratio of TC50 for human HT1080 cells to EC50 for GFP-expressing Vaccinia virus WR infected in human HT1080 cells. As to conditions: read-out: TI. The class given is cell-based, HT-1080.
The test system of data set [13] is HT-1080. Description: Cytotoxicity against human HT1080 cells at >100 uM after 2.5 day by ATP lite assay. The class given is cell-based. As to conditions: ht-1080, 60 h.
The nature of data set [14]: Therapeutic index, ratio of TC50 for african green monkey CV1 cells to EC50 for GFP-expressing Vaccinia virus WR infected in african green monkey CV1 cells. It counts as cell-based, CV-1. As to conditions: read-out: TI.
Data set [15] is described as follows: Cytotoxicity against african green monkey CV1 cells at >100 uM after 2.5 day by ATP lite assay. It counts as cell-based. As to conditions: chlorocebus aethiops, cv-1, 60 h.
In data set [16] the target is N1L (Vaccinia virus) (UniProt Q49PX0). Description: Binding affinity to Vaccinia virus recombinant N1L expressed in Escherichia coli BL21 (DE3) assessed as effect on enthalpy of protein unfolding at 71 uM by differential scanning calorimetry. As to conditions: Orthopoxvirus vaccinia. The method in brief: as §3
The target is the same in data set [17]. Description: Binding affinity to Vaccinia virus recombinant N1L expressed in Escherichia coli BL21 (DE3) assessed as protein melting temperature at 71 uM by differential scanning calorimetry. Conditions: Orthopoxvirus vaccinia. Put shortly:
as §3

Data set [18] concerns Vaccinia virus. Description: Antiviral activity against GFP-expressing Vaccinia virus WR infected in african green monkey CV1 cells after 2.5 days by fluorescence assay. The class given is functional, organism-based. Conditions: Orthopoxvirus vaccinia, CV-1, 60 h.
Data set [19] deals with Vaccinia virus. Description: Antiviral activity against GFP-expressing Vaccinia virus WR infected in human HT1080 cells after 2.5 days by fluorescence assay. It counts as functional, organism-based. As to conditions: Orthopoxvirus vaccinia, HT-1080, 60 h.

Sequence of Apoptosis regulator Bcl-2 (P10415 whole entry): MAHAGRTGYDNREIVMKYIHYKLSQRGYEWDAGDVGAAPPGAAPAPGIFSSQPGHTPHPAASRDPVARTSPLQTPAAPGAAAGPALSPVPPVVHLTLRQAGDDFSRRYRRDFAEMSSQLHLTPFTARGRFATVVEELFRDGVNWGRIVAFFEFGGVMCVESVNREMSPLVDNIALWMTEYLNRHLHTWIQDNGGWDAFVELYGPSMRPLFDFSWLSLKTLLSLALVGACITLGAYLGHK

Regarding `COc1ccc(CCc2cc(OC)c(O)c(OC)c2)cc1`, the IC50 in [1] was found to be 5000 nM; in data set [2] it was 7500 nM; in data set [5], 5000 nM. In addition, the Tm in data set [3] worked out at 54.4 °C. Further, in data set [4], the outcome was inactive.
Take `Oc1cc(C(c2ccccc2)c2ccccc2)c2ccccc2c1O`: the IC50 amounted to 600 nM in data set [1], 1900 nM in data set [2], 1400 nM in [8] and 600 nM in [5]. For the same compound, in data set [6], the result was Active. In addition, the outcome in [7] was inactive. Moreover, the Tm in data set [9] is 54.9 °C.
As to `Oc1cc(Cc2ccccc2)c(Cc2ccccc2)cc1O`, the concentration for half-maximal inhibition (IC50) in data set [1] was determined as 900 nM; in data set [10] it was 8.5 µM; in data set [2], 1800 nM; in data set [11], 4.7 µM; in data set [8], 600 nM; in data set [5] it was 900 nM. Further, the result in data set [7] was inactive. Moreover, the Tm in [9] is 48.6 °C.
As to `COc1ccc(/C(=N/c2ccc(C)cc2)c2ccccc2)cc1`, the IC50 in data set [2] and in data set [5] was 1700 nM each time.
For the compound `COc1ccc(C(C)c2cc(OC)c(OC)c(OC)c2)cc1` (stereo not given), the results for the IC50 in [1], in [2] and in data set [5] were 5600 nM, 6600 nM and 5600 nM, respectively. Moreover, the selectivity ratio in [12] and in data set [14] was 50 in each case. Moreover, the Activity entry in data set [13] and in data set [15] was “Non-toxic” throughout.
As to `COc1cc(C(c2ccccc2)c2ccccc2)c2ccccc2c1O`, the IC50 stood at 1800 nM in [1], 2000 nM in data set [2] and 1800 nM in [5]. Also, the result in data set [16] was inactive. Further, the Tm in data set [17] worked out at 57.5 °C.
Regarding `Oc1ccc(/C=C/c2cc(O)cc(O)c2)cc1` [RESVERATROL], the half-inhibitory concentration (IC50) came out at 190 µM in [10], 21900 nM in data set [2] and 21900 nM in data set [5]. Also, the Tm in data set [3] worked out at 54.2 °C. Also, the result in data set [4] was inactive.
With `COc1cc(C(=N\c2ccccc2)/C(=N/c2ccccc2)c2cc(OC)c(OC)c(OC)c2)cc(OC)c1OC`, the half-maximal inhibitory concentration (IC50) in [1] stood at 2400 nM; in data set [2], 3500 nM; in data set [5] it was 2400 nM.
With `COc1cc(C(c2ccc(O)c(OC)c2)c2ccc(O)c(OC)c2)ccc1O`, the values for the IC50 in data set [1], in data set [2] and in [5] were 8800 nM, 12400 nM and 8800 nM, respectively.
Take `COc1cc(-c2ccc3cc(OC)c(OC)c(OC)c3c2)cc(OC)c1OC`: the IC50 in data set [1] was determined as 900 nM; in data set [2], 1600 nM; in data set [8], 1700 nM; in data set [5] it was 900 nM. The outcome in data set [6] was Active. In addition, the EC50 turned out to be 13.2 µM in [18] and 16.9 µM in data set [19]. In addition, the Activity result in data set [13] and in [15] was “Non-toxic” throughout. The result in data set [7] was inactive. In data set [9], the Tm came out at 56.3 °C.
Take `Oc1ccc(/C=N/c2ccccc2/N=C/c2ccc(O)c(O)c2)cc1O`: the half-inhibitory concentration (IC50) is 1200 nM in data set [1], 1300 nM in data set [2] and 1200 nM in data set [5]. Also, the half-maximal effective concentration (EC50) in data set [18] came out at 13.2 µM; in data set [19] it was 10.9 µM. In addition, the selectivity ratio in [12] and in [14] was 5.6 each time. Also, the Activity entry in data set [13] and in [15] was “Non-toxic” each time. Also, the outcome in data set [7] was inactive. The Tm in data set [9] was 52.3 °C.
`COc1ccc2ccccc2c1-c1c(O)ccc2ccccc12`: the IC50 in data set [1] was determined as 1500 nM; in [2] it was 3600 nM; in data set [5] it was 1500 nM.
